High-throughput results from PubChem.
SR-BI DiI-HDL act: SR-BI HDL lipid transfer activation | CHO ldlA[mSR-BI] cells, DiI-HDL uptake fluorescence, 3 h; 100 = double the neutral-control signal | 320,000 tested, 0.096% active | activation, % at 12.5 µM;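 active = mean replicate activation of at least 60% and every replicate at or above 60%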;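 note: 0% = median plate neutral-control signal and 100% = twice that signal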
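Material – SR-BI-overexpressing, LDLR-lacking CHO cells · Medium – BSA-supplemented, HEPES-buffered Ham's F12, pH 7.4 · Doses – single concentration · Times – compound with DiI-HDL co-incubation, 3 h at 37 °C · Measured by – bottom-read fluorescence, 550/595 nm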
Vif imaging: inhibitors of HIV Vif | HEK293T cells, Vif self-association by quenched fluorescence, imaging, 24 h | inhibition, % at 7.49 µM | 340,000 tested, 0.35% active; in the data active = inhibition above about 50%, passing the limit was not always enough
SR-BI HDL uptake: mouse SR-BI HDL lipid transfer inhibition; ldlA[mSR-BI] CHO cells, DiI-HDL uptake fluorescence, 3 h; inhibition, % at 12.5 µM; AID 488896; 320,000 tested, 0.96% active;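 active = mean replicate inhibition of at least 70% and a set share of replicates each scoring 70 or more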;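 note: 0% = median of neutral control wells and 100% = median of positive control wells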
Target sequence (Q61009 whole entry, looked up): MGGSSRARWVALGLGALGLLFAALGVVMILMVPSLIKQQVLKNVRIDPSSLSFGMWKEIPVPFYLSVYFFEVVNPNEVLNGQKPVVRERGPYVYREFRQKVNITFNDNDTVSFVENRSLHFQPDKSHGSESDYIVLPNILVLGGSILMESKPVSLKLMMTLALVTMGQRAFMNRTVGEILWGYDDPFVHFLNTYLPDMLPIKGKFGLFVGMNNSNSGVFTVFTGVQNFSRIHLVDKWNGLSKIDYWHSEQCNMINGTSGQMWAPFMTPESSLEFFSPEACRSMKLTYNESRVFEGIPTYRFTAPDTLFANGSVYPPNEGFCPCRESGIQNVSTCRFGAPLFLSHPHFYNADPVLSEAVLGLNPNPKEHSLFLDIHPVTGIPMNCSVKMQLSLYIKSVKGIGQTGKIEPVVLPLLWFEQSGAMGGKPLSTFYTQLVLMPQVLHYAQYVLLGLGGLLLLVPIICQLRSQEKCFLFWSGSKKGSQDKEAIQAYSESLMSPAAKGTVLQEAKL
SMARCA2 act: activators of SMARCA2 function | MG213 cells, MMTV-luciferase reporter, dexamethasone, overnight | AID 652017 | activation, % at 9.1 µM | 370,000 tested, 1% active; in the data active = activation above about 7.8%;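 note: 0% = vehicle wells and 100% = reference activator wells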
TAG inh: reduces triacylglycerol accumulation in H9c2 cells; Nile Red lipid (TAG) fluorescence; cells loaded with 200 µM oleic acid; inhibition, % at 12.5 µM; 230,000 tested, 0.66% active;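 active = pattern-corrected inhibition of lipid staining of at least 50% with the nuclear-stain viability signal not falling by more than 50%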;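 note: 0% = DMSO wells and 100% = triacsin C control wells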
The depositor's hits bear a star; i = inactive; . = no result shown. Most compounds without a hit are left out; they make up all but 2.5% or so of the library.

SMILES | SR-BI DiI-HDL act | Vif imaging | SR-BI HDL uptake | SMARCA2 act | TAG inh
Cc1ccc(-n2c(SCc3cccc(F)c3)nnc2-c2cccc(C)c2)cc1 | . | . | . | -7 | .
CC(C)(C)c1ccc(CN2N=Nc3ccccc3S2(=O)=O)cc1 | -25 | 12 | 25 | 0 | 51*
OCC1SC(O)C(O)C(O)C1O (stereo unspecified) | . | . | . | 2 | .
Cc1cc(NC(=O)c2cccc(S(=O)(=O)N3CCCCCC3)c2)n(-c2ccccn2)n1 | -82 | 0 | 82* | 1 | -77
C#CCN(C(=O)c1cc(COc2cccc(C(F)(F)F)c2)on1)C1CCCCC1 | 22 | -13 | -22 | -5 | -3
CCOc1cc(/C=C2\SC(=S)N(Nc3ccccc3)C2=O)ccc1O | -36 | -5 | 36 | 4 | -3
CCc1ccc(NC(=O)CC2C(=O)N(c3cccc(OC)c3)C(=O)N2CCOC)cc1 (stereo unspecified) | 310* | 3 | -310 | -2 | .
O=C(Cn1nnc(N2CCOCC2)n1)NN=Cc1ccccc1Cl | . | . | . | -5 | .
Cc1nn(C)cc1CN(C)Cc1ccc(OCC(O)CN2CCCCC2)cc1 (stereo unspecified) | . | 64* | . | 1 | 2
Cc1ccc(-c2ccc(/C=N\NC(=O)c3cc4c(ccc5ccccc54)o3)o2)cc1[N+](=O)[O-] | 9 | 24 | -9 | 1 | 64*
COC(=O)c1cccc(Nc2cc(C)n(-c3cccc(C(=O)OC)c3)c(=O)c2)c1 | . | . | . | 1 | .
O=[N+]([O-])c1ccccc1N/N=C/c1c[nH]c2ccccc12 | -110 | . | 110* | 3 | 82*
COc1ccc([N+](=O)[O-])cc1NC(=S)NC(NC(=O)C(c1ccccc1)c1ccccc1)C(Cl)(Cl)Cl (stereo unspecified) | -87 | . | 87* | -8 | 18
O=C(C1CCN(c2ncnc3c2sc2cccc(F)c23)CC1)N1CCCCC1 | . | . | . | -4 | .
Oc1ccccc1C1=NN(c2ccccc2)C(c2ccc(F)cc2)C1 (stereo unspecified) | -74 | -6 | 74* | 0 | .
COc1cc(-c2nc(-c3ccc(NC(=O)c4ccc(Br)o4)cc3)no2)cc(OC)c1OC | -42 | -7 | 42 | -1 | 51*
CCOC(=O)c1c(NC(=S)Nc2ccccc2)sc2c1CC(C)(C)SC2 | -95 | 1 | 95* | 1 | 8
CN(C(=O)CSc1ncnc2c(-c3cccs3)nsc12)C1CCCCC1 | . | . | . | 0 | .
CCOC(=O)c1cc(C(=O)Nc2sc3c(c2C#N)CCCC3)nn1C | -76 | -9 | 76* | -3 | 8
COc1c2ccoc2nc2c(OC)c(OCC(O)C(C)(C)O)ccc12 (stereo unspecified) | 6 | . | -6 | -1 | -8
Cc1cc(C)nc(SCc2ccc(C(=O)N/N=C/c3cccc(O)c3O)cc2)n1 | -93 | 1 | 93* | 0 | .
COc1ccccc1CN1C(=O)[C@@H]2Cc3c([nH]c4ccccc34)C(C)(C)N2C1=O | -76 | 8 | 76* | -1 | -12
CCN1/C(=C\c2ccc3cc(C)ccc3[n+]2CC)Sc2cc(C)c(C)cc21 | -85 | i | 85* | -12 | -60
O=C(NC(=S)Nc1ccc2c(c1)OCCO2)c1ccccc1F | -28 | -3 | 28 | 3 | -10
O=S(=O)(c1cccs1)N1CCCc2nc(-c3ccccc3)ccc21 | . | . | . | -6 | .
SMILES | SR-BI DiI-HDL act | Vif imaging | SR-BI HDL uptake | SMARCA2 act | TAG inh
CSc1sccc1/C=N/O | 3 | -8 | -3 | 4 | 2
O=C(CSc1nnc(-c2ccco2)o1)c1ccc([N+](=O)[O-])cc1 | . | 4 | . | -2 | -4
O=[N+]([O-])c1ccccc1/C=C/C=Nn1c(-c2ccc(F)cc2)n[nH]c1=S | . | . | . | 6 | .
Cc1ccc(SCC(=O)Nc2nccs2)cc1 | 23 | -6 | -15 | 7.8* | -13
OC[C@H]1O[C@@H](n2cnc3c(NCc4ccco4)ncnc32)[C@H](O)[C@@H]1O | 20 | 6 | -20 | 0 | 63
CCCC(C)C(=O)Nc1nc(C)c(-c2csc(Nc3ccccc3OC)n2)s1 (stereo unspecified) | -84 | -2 | 84* | 1 | -2
COc1ccc(COc2cc(-c3cccc(OC)c3)nc3ccc(NC(=O)c4ccc(N(C)C)cc4)cc23)cc1 | -90 | . | 90* | . | 38
Cc1cc(C)c(C)c(S(=O)(=O)N(C)C2CCN(C)CC2)c1C | 7 | -4 | -7 | -2 | .
